In ChEMBL document CHEMBL1629690, “Development of hexadecyloxypropyl tenofovir (CMX157) for treatment of infection caused by wild-type and nucleoside/nucleotide-resistant HIV” (Antimicrob Agents Chemother, 2010):

System: Human immunodeficiency virus 1
Test: Antiviral activity against HIV1 isolate 211 harboring reverse transcriptase D67N/K70R/T215F/K219E/M184V mutant gene by phenosense assay relative to wild type
Assay type: functional
Conditions: not given
Procedure, shortened: (§1)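 PhenoSense HIV recombinant virus assay: patient-derived HIV-1 with major NRTI resistance mutations tested against increasing drug concentrations to give inhibition curves. EC50 is the concentration giving 50% inhibition. Fold change is the test recombinant EC50 divided by the EC50 of a drug-sensitive wild-type reference virus. Panel of 30 NRTI-resistant isolates plus two wild-type viruses.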

Row | Compound | fold change (FC)
1 | O=c1[nH]cnc2c1ncn2[C@H]1CC[C@@H](CO)O1 [DIDANOSINE] | 1.6

System: Human immunodeficiency virus 1
Test: Antiviral activity against HIV1 isolate 194 harboring reverse transcriptase M41L/T215Y/M184V mutant gene by phenosense assay relative to wild type
Assay type: functional
Conditions: not given
Procedure, shortened: (§2)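 Recombinant-virus PhenoSense HIV assay run on a panel of 30 NRTI-resistant HIV-1 mutants and two wild-type viruses. Each virus is tested across increasing drug concentrations to give an inhibition curve and EC50. Fold change is the test recombinant EC50 divided by the EC50 of the drug-sensitive wild-type reference virus.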

Row | Compound | fold change (FC)
2 | O=c1[nH]cnc2c1ncn2[C@H]1CC[C@@H](CO)O1 [DIDANOSINE] | 1.8

System: Human immunodeficiency virus 1
Test: Antiviral activity against HIV1 isolate 162 harboring reverse transcriptase A62V/V75I/F77L/Y115F/F116Y/Q151M/M184V mutant gene by phenosense assay relative to wild type
Assay type: functional
Conditions: not given
Procedure, shortened: as §2

Row | Compound | fold change (FC)
3 | O=c1[nH]cnc2c1ncn2[C@H]1CC[C@@H](CO)O1 [DIDANOSINE] | 11

System: Human immunodeficiency virus 1
Test: Antiviral activity against HIV1 isolate 069 harboring reverse transcriptase D67E/T69SSG/V75M/M184V/L210W/T215Y mutant gene by phenosense assay
Assay type: functional, organism-based
Conditions: Human immunodeficiency virus 1, isolate 069
Procedure, shortened: as §2

Row | Compound | EC50 [µM]
4 | O=c1[nH]cnc2c1ncn2[C@H]1CC[C@@H](CO)O1 [DIDANOSINE] | 24

System: Human immunodeficiency virus 1
Test: Antiviral activity against HIV1 isolate 203 harboring reverse transcriptase M41L/L210W/T215Y/M184V mutant gene by phenosense assay
Assay type: functional, organism-based
Conditions: Human immunodeficiency virus 1, isolate 203
Procedure, shortened: as §1

Row | Compound | EC50 [µM]
5 | O=c1[nH]cnc2c1ncn2[C@H]1CC[C@@H](CO)O1 [DIDANOSINE] | 8.2

System: Human immunodeficiency virus 1
Test: Antiviral activity against HIV1 isolate 069 harboring reverse transcriptase D67E/T69SSG/V75M/M184V/L210W/T215Y mutant gene by phenosense assay relative to wild type
Assay type: functional
Conditions: not given
Procedure, shortened: as §2

Row | Compound | fold change (FC)
6 | O=c1[nH]cnc2c1ncn2[C@H]1CC[C@@H](CO)O1 [DIDANOSINE] | 4.4

System: Human immunodeficiency virus 1
Test: Antiviral activity against HIV1 isolate 203 harboring reverse transcriptase M41L/L210W/T215Y/M184V mutant gene by phenosense assay relative to wild type
Assay type: functional
Conditions: not given
Procedure, shortened: as §1

Row | Compound | fold change (FC)
7 | O=c1[nH]cnc2c1ncn2[C@H]1CC[C@@H](CO)O1 [DIDANOSINE] | 1.5

System: Human immunodeficiency virus 1
Test: Antiviral activity against HIV1 isolate 063 harboring reverse transcriptase M41L/D67N/K70R/M184V/L210W/T215Y/K219E mutant gene by phenosense assay
Assay type: functional, organism-based
Conditions: Human immunodeficiency virus 1, isolate 063
Procedure, shortened: as §2

Row | Compound | EC50 [µM]
8 | O=c1[nH]cnc2c1ncn2[C@H]1CC[C@@H](CO)O1 [DIDANOSINE] | 11

System: Human immunodeficiency virus 1
Test: Antiviral activity against HIV1 isolate 206 harboring reverse transcriptase D67N/K70R mutant gene by phenosense assay relative to wild type
Assay type: functional
Conditions: not given
Procedure, shortened: as §1

Row | Compound | fold change (FC)
9 | O=c1[nH]cnc2c1ncn2[C@H]1CC[C@@H](CO)O1 [DIDANOSINE] | 1.2

System: Human immunodeficiency virus 1
Test: Antiviral activity against HIV1 isolate 188 harboring reverse transcriptase T215Y/M184V mutant gene by phenosense assay
Assay type: functional, organism-based
Conditions: Human immunodeficiency virus 1, isolate 188
Procedure, shortened: as §2

Row | Compound | EC50 [µM]
10 | O=c1[nH]cnc2c1ncn2[C@H]1CC[C@@H](CO)O1 [DIDANOSINE] | 7.9

System: Human immunodeficiency virus 1
Test: Antiviral activity against HIV1 isolate 071 harboring reverse transcriptase 65R/S68N/184V mutant gene by phenosense assay relative to wild type
Assay type: functional
Conditions: not given
Procedure, shortened: as §2

Row | Compound | fold change (FC)
11 | O=c1[nH]cnc2c1ncn2[C@H]1CC[C@@H](CO)O1 [DIDANOSINE] | 2.6

System: Human immunodeficiency virus 1
Test: Antiviral activity against HIV1 isolate 153 harboring reverse transcriptase L74V mutant gene by phenosense assay
Assay type: functional, organism-based
Conditions: Human immunodeficiency virus 1, isolate 153
Procedure, shortened: as §2

Row | Compound | EC50 [µM]
12 | O=c1[nH]cnc2c1ncn2[C@H]1CC[C@@H](CO)O1 [DIDANOSINE] | 8.9

System: Human immunodeficiency virus 1
Test: Antiviral activity against HIV1 isolate 067 harboring reverse transcriptase A62V/D67G/T69SVG/V75I/T215I mutant gene by phenosense assay
Assay type: functional, organism-based
Conditions: Human immunodeficiency virus 1, isolate 067
Procedure, shortened: as §2

Row | Compound | EC50 [µM]
13 | O=c1[nH]cnc2c1ncn2[C@H]1CC[C@@H](CO)O1 [DIDANOSINE] | 22

System: Human immunodeficiency virus 1
Test: Antiviral activity against HIV1 isolate 212 harboring reverse transcriptase L210W/T215Y mutant gene by phenosense assay relative to wild type
Assay type: functional
Conditions: not given
Procedure, shortened: as §1

Row | Compound | fold change (FC)
14 | O=c1[nH]cnc2c1ncn2[C@H]1CC[C@@H](CO)O1 [DIDANOSINE] | 1

System: Human immunodeficiency virus 1
Test: Antiviral activity against HIV1 isolate 070 harboring reverse transcriptase 65R/S68G mutant gene by phenosense assay relative to wild type
Assay type: functional
Conditions: not given
Procedure, shortened: as §2

Row | Compound | fold change (FC)
15 | O=c1[nH]cnc2c1ncn2[C@H]1CC[C@@H](CO)O1 [DIDANOSINE] | 1.7

System: Human immunodeficiency virus 1
Test: Antiviral activity against HIV1 isolate 192 harboring reverse transcriptase M41L/T215Y mutant gene by phenosense assay relative to wild type
Assay type: functional
Conditions: not given
Procedure, shortened: as §2

Row | Compound | fold change (FC)
16 | O=c1[nH]cnc2c1ncn2[C@H]1CC[C@@H](CO)O1 [DIDANOSINE] | 1.1

System: Human immunodeficiency virus 1
Test: Antiviral activity against HIV1 isolate 201 harboring reverse transcriptase M41L/L210W/T215Y mutant gene by phenosense assay
Assay type: functional, organism-based
Conditions: Human immunodeficiency virus 1, isolate 201
Procedure, shortened: as §2

Row | Compound | EC50 [µM]
17 | O=c1[nH]cnc2c1ncn2[C@H]1CC[C@@H](CO)O1 [DIDANOSINE] | 5.9

System: Human immunodeficiency virus 1
Test: Antiviral activity against HIV1 isolate 215 harboring reverse transcriptase D67N/K70E mutant gene by phenosense assay
Assay type: functional, organism-based
Conditions: Human immunodeficiency virus 1, isolate 215
Procedure, shortened: as §1

Row | Compound | EC50 [µM]
18 | O=c1[nH]cnc2c1ncn2[C@H]1CC[C@@H](CO)O1 [DIDANOSINE] | 7.7
